Source: PubChem BioAssay
Rows were chosen to be rich in hits. Some 3.5% of all compounds tested hit in one or more screens of this group.
RGS4 act: potentiators or activators of RGS4. HEK293 M3R/inducible RGS4, carbachol calcium flux Fluo4; active compounds read low. B-score at 10 µM. actives 0.92% (n = 310,000);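 active = B-score of the integrated calcium signal more than 4 SD below the library mean, with starting fluorescence not abnormally high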;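 note: negative B-score means reduced calcium response which marks RGS4 activation or potentiation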
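Detection: kinetic calcium fluorescence imaging with Fluo4-AM dye, 2 µM / Material: HEK293 cells with stable M3R and inducible RGS4 / Schedule: recording 10 s baseline at 1 Hz, 100 s post-agonist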
MrgX1 allo act: human MrgX1 positive allosteric modulation, primary screen; MrgX1-HEK293, Fluo-4 calcium flux, FDSS; active compounds read high; B-score at 10 µM; Q96LB2; actives 0.63% (n = 310,000);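 active = plate-corrected calcium response at least 3 library SD above typical, normal starting fluorescence, not activating the receptor alone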;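 note: compound read alongside a low EC10 to EC30 dose of BAM8-22 agonist; peak minus trough fluorescence over baseline measured at the second addition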
Target sequence (Q96LB2 whole entry, looked up): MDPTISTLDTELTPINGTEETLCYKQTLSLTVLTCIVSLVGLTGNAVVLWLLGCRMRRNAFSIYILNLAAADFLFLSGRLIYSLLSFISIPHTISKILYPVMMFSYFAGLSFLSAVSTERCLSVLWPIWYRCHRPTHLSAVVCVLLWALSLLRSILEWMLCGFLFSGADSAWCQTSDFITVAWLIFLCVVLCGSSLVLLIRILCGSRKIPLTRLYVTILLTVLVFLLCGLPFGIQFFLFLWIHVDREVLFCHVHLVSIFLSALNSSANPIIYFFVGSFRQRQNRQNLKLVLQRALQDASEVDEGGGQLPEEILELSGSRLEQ
RGS4 inh: inhibitors of human RGS4; HEK293 M3R/RGS4 inducible, Fluo-4 calcium flux; active compounds read high; triggered by carbachol at its EC20; P49798; AID 463165; B-score at 10 µM; actives 0.45% (n = 310,000);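 active = B-score, a plate-corrected calcium signal, over three deviations above library mean, with baseline fluorescence within five deviations of library mean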;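 note: RGS4 expression induced by doxycycline in cells with stable M3 receptor; B-score is computed from the integrated fluorescence ratio over baseline after carbachol; higher B-score means a larger calcium signal and so more RGS4 inhibition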
Target sequence (P49798 whole entry, looked up): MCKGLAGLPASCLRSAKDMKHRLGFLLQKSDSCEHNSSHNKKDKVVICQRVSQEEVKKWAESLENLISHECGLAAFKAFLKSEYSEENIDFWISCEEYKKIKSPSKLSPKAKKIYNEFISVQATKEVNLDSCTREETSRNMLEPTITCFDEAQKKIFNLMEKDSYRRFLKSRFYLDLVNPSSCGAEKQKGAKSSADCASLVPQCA
MrgX1 ag: human MrgX1 receptor agonism, primary screen; MrgX1-HEK293 cells, Fluo-4 calcium fluorescence, agonist mode; active compounds read high; B-score at 10 µM; actives 0.44% (n = 310,000);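 active = calcium response B-score plate-corrected fluorescence ratio at least 3 library SD, with starting fluorescence B-score inside 5 SD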
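Material: MrgX1-expressing HEK293 cells / Dosing: compound as first of three additions / Incubation: overnight seeding, then 1 h dark dye loading / Signal: Fluo-4 NW calcium fluorescence / Evaluation: B-scored fluorescence response ratio / Benchmarks: positive and negative control wells on each plate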
MrgX1 antagonist: blocks BAM8-22 activation of human MrgX1 receptor; B-score at 10 µM; actives 1.3% (n = 310,000); MRGX1-HEK293 calcium flux, Fluo-4, BAM8-22 antagonism; active compounds read low;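 active = calcium-response B-score plate-corrected more than 3 library SD below zero, starting fluorescence within 5 deviations, no agonist response on first addition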;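 note: peak minus trough fluorescence over baseline after final BAM8-22 challenge near maximal dose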
MrgX1 PAM conf: reconfirmed allosteric activator of human MrgX1 receptor. actives 13% (n = 1,200). shares compounds with MrgX1 allo act. MrgX1-HEK293, Fluo-4 calcium fluorescence, FDSS. activation (ratio percentage), % at 10 µM;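 active = ratio at least 3 SD above the weak peptide control, stable starting fluorescence, no direct agonism earlier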;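 note: compound followed by low BAM8-22 agonist challenge near EC20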
MrgX1 antag conf: confirmation of human MrgX1 receptor antagonists. shares compounds with MrgX1 antagonist. MrgX1-HEK293, BAM8-22 calcium flux, Fluo-4; active compounds read low. remaining BAM8-22 calcium response % of control (active compounds read low), % at 10 µM. actives 19% (n = 2,300). AID 602420;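 active = remaining agonist calcium response no higher than 100% minus 3 SD of agonist-only control wells, with starting fluorescence near control levels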;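 note: agonist BAM8-22 given at a near maximal EC90 to ECmax level; peak minus minimum fluorescence divided by baseline after agonist addition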
HEK293 Ca flux: counter-screen for MrgX1 antagonists: effect in parental HEK293 cells; shares compounds with MrgX1 antagonist; Fluo-4 calcium fluorescence, FDSS; fluorescence ratio F(max-min)/F0 at 10 µM; actives 2% (n = 4,000); AID 624111;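 active = duplicate-averaged calcium fluorescence ratio at least three times the standard deviation of buffer wells, a nonspecific response in parental cells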
HEK293 Ca counter: MrgX1 allosteric activator counter-screen hit in parental HEK293 cells | fluorescence ratio F(max-min)/F0 at 10 µM | parental HEK293 calcium flux, Fluo-4 fluorescence ratio; active compounds read high | actives 0.4% (n = 4,000) | shares compounds with MrgX1 antagonist;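 active = calcium fluorescence ratio, averaged over duplicates, at least 3 SD of the buffer-well ratio, meaning a nonspecific response in receptor-free cells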;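 note: untransfected parental HEK293 lacking MrgX1 used as counterscreen for MrgX1 allosteric activators; fluorescence change taken during the second addition on a kinetic imager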
HEK293 Ca cntr2: MrgX1 activator counter-screen hit in parental HEK293 cells; shares compounds with MrgX1 antagonist; Fluo-4 calcium fluorescence (FDSS); active compounds read high; fluorescence ratio F(max-min)/F0 at 10 µM; actives 8.7% (n = 4,000);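 active = calcium fluorescence ratio at least three times the spread of buffer wells, meaning a non-specific response in parental cells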
* = called active by the depositor; i = inactive; · = no result shown.

SMILES	RGS4 act	MrgX1 allo act	RGS4 inh	MrgX1 ag	MrgX1 antagonist	MrgX1 PAM conf	HEK293 Ca flux	HEK293 Ca counter	HEK293 Ca cntr2	others
Cc1n[nH]c(C)c1S(=O)(=O)N1CCc2ccccc2C1	i	8.4*	i	i	i	i	i	i	i
O=C(Nc1ccccc1)Nc1ccc(Cl)c(S(=O)(=O)N2CCOCC2)c1	i	7.7*	i	i	-8.1*	i	i	i	i	MrgX1 antag conf=i
CC1CC(C)CN(C2CCCCC2NS(=O)(=O)c2ccc(Cl)cc2)C1 (centres undefined)	i	8.2*	i	i	i	i	i	i	i
O=C(c1ccccc1)N1CCN(Cc2ccccc2)CC1	i	i	i	i	i	·	·	·	·
COc1ccc(N(CC(=O)NCc2ccco2)C(=O)CNS(=O)(=O)c2ccc(Cl)cc2)cc1	i	i	i	i	i	·	·	·	·
CCOC(=O)c1c(NC(=O)Cn2cnc([N+](=O)[O-])n2)sc2c1CCC(C)C2 (centres undefined)	i	i	i	i	i	·	·	·	·
COc1ccc(S(=O)(=O)NCC(c2ccco2)N2CCc3ccccc32)cc1 (centres undefined)	i	i	i	i	i	·	·	·	·
COc1cccc(NC(=O)CCC(=O)Nc2cc(OC)c(NC(=O)c3cccs3)cc2OC)c1	i	·	i	·	·	·	·	·	·
COCCn1c(Cc2ccccc2)nnc1SCC(=O)NC1CC1	i	i	i	i	i	·	·	·	·
CC(=O)N1N=C(c2ccc(C)cc2)OC1c1ccc(Br)cc1 (centres undefined)	i	i	i	i	i	·	·	·	·
O=C(/C=C/c1ccccc1[N+](=O)[O-])Oc1ccccc1	i	i	i	i	i	·	·	·	·
CC(C)c1ccc(-c2csc3ncnc(N4CCN(C)CC4)c23)cc1	i	7.3*	i	i	i	i	i	i	i
CCOC(=O)c1c(-c2ccc(OC)cc2)csc1NC(=O)C1CCCO1 (centres undefined)	i	24*	i	i	i	i	i	i	i
NC(=O)c1c(NC(=O)c2cccs2)sc2c1CCCCCC2	i	8.5*	i	i	i	i	i	i	i
CCCCCCn1c(N2CCCC2)nc2c1c(=O)n(C)c(=O)n2C	i	7.7*	i	i	i	i	i	i	i
O=C(CSc1nc2ccccc2c(=O)n1-c1ccc(F)cc1F)Nc1ccc(N2CCOCC2)cc1	i	i	i	i	i	·	·	·	·
CN1CCN(c2nc3c(c(=O)n(C)c(=O)n3C)n2Cc2cccc3ccccc23)CC1	i	i	i	i	i	·	·	·	·
CC(C)(C)NC(=O)CSc1nnc(CN2CCCCCC2=O)n1-c1ccccn1	i	i	i	i	i	·	·	·	·
Cc1ccc(NC(=O)N2CCCC2C(=O)NCC2CCCCC2)cc1 (centres undefined)	i	10*	i	i	i	i	i	i	i
COc1ccc(S(=O)(=O)N2CCC(C(=O)NCC3CC3)CC2)cc1	i	13*	i	i	i	i	i	i	i
Cn1c(-c2sccc2OCc2ccc(Cl)cc2Cl)n[nH]c1=S	i	9.9*	i	i	i	i	i	i	i
COc1ccccc1C(=O)OCC(=O)Nc1ccccc1OC(F)F	i	7.4*	i	i	i	i	i	i	i
COc1ccc(CCNS(=O)(=O)c2ccc3c(c2)NC(=O)CO3)cc1OC	i	33*	i	i	i	i	i	i	i
COc1ccc2[nH]c(=O)c(CN(Cc3nnnn3Cc3ccco3)C3CCCCC3)cc2c1	i	9.3*	i	i	i	i	i	i	i
C=CCn1c(-c2cccc([N+](=O)[O-])c2)n[nH]c1=S	i	i	i	i	i	·	·	·	·
SMILES	RGS4 act	MrgX1 allo act	RGS4 inh	MrgX1 ag	MrgX1 antagonist	MrgX1 PAM conf	HEK293 Ca flux	HEK293 Ca counter	HEK293 Ca cntr2	others
Cc1ccc2ncnc(Oc3ncccc3NC(=O)C(C)(C)C)c2c1	i	i	i	i	i	·	·	·	·
O=C(NC12CC3CC(CC(C3)C1)C2)c1ccc(-c2ccccc2Cl)o1	i	6.7*	i	i	i	i	i	i	i
COC(=O)Cc1cc(=O)n(-c2nc3ccccc3[nH]2)[nH]1	i	15*	i	i	i	i	i	i	i
COc1cc(C)c(NC(c2ccccc2)c2ccccc2)cc1OC	i	8.7*	i	i	i	i	i	i	i
O=C(O)C/C(=C\c1ccc2c(c1)OCO2)c1nc2ccccc2s1	i	i	i	i	i	·	·	·	·
CC1CCCCC1NC(=O)CCNS(=O)(=O)c1ccc2c(c1)CCC(=O)N2 (centres undefined)	i	i	i	i	i	·	·	·	·
CN(CC(=O)Nc1ccccc1C(F)(F)F)C(=O)c1ccc(N2C(=O)CCC2=O)cc1	i	i	i	i	i	·	·	·	·
COc1ccc2[nH]cc(C(=O)CCl)c2c1	i	21*	i	i	i	i	i	i	i
COc1cccc(C(=O)COC(=O)CCCC(=O)NC2CCCCC2)c1	i	i	i	i	i	·	·	·	·
Cc1cc(Cl)nc(Cl)c1C(=O)N1CCOCC1	i	i	i	i	i	·	·	·	·
COC(=O)c1cc(C(=O)OC)n(Cc2ccc(F)cc2)c1C	i	6.5*	i	i	i	i	i	i	i
CN(CC(=O)Nc1ccc2c(c1)OCCO2)S(=O)(=O)c1ccc(F)cc1	i	i	i	i	i	·	·	·	·
